ABHD5 PLIN5 PPI: ABHD5-PLIN5 interaction inhibitors, primary screen, cell lysate, split luciferase complementation, luminescence; inhibition, % at 4 µM; Perilipin-5 (Homo sapiens) + 1-acylglycerol-3-phosphate O-acyltransferase ABHD5 (Homo …; 360,000 tested, 0.78% active; Split G. princeps luciferase complementation, 4 h;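 active = inhibition above the mean inhibition across every tested compound plus 3 SD, cut at about 22% in these data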;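 note: 0% = DMSO only wells and the 100% control is not disclosed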
Hsp70 activator: Hsp70 transcriptional activators, primary screen, cell-based, HeLa, Hsp70 promoter luciferase, luminescence, 10 µM. HeLa Hsp70 promoter luciferase reporter; scaled: vehicle 0, proteasome-inhibitor control 100%. 200,000 tested, 0.04% active. activation, % at 10 µM. AID 1203, 2008;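 active = activation above the mean across all tested compounds plus 3 SD, cutoff set per campaign, cut at about 5.5% in these data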;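 note: 100% = MG132 at 30 µM as the positive control and 0% = DMSO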
FXN GAA850 act: FXN promoter activators, primary screen, cell-based, luciferase luminescence, HEK293 lucGAA850 | AID 540364, 2011 | HEK293 lucGAA850 FXN promoter luciferase reporter, 24 h; percent of 10 µM SAHA response | activation, % at 6 µM | 360,000 tested, 0.56% active;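 active = activation above the average of all compounds screened plus 3 SD, cutoff fixed separately per campaign, cut at about 7.5% in these data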;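 note: 0% = DMSO wells and 100% = 10 µM SAHA wells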
Rad51 HR inh: human RAD51 strand exchange inhibitors, primary screen, biochemical, fluorescence | 200,000 tested, 0.085% active | inhibition, % at 10 µM | AID 1385, 2008 | hRad51 DNA strand exchange, fluorescence dequenching | DNA repair protein RAD51 homolog 1 (Homo sapiens), Q06609;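 active = inhibition above 40% at the single screening dose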;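 note: 0% = DMSO control wells and 100% = blanks with heterologous ssDNA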
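System: hRad51 filaments on single-stranded DNA; reagent: Fluorescein- and BHQ1-tagged 47-mer duplex; compound dosing: one concentration, 10 µM final; timing: filaments 15 min 37 °C, then compound 30 min; measured by: fluorescein emission 520 nm, excitation 485 nm; benchmarks: per-plate controls and blanks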
HIF activator: HIF pathway transcriptional activators, primary screen, cell-based, U2OS HRE-luciferase, luminescence; U2OS HRE-luciferase reporter; normalized: DMSO 0%, desferrioxamine 100%; activation, % at 7.5 µM (by protocol); 300,000 tested, 0.32% active; AID 1910, 2009;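 active = mean activation of at least 10% of the iron chelator positive control signal, with at least half of replicates also reaching 10%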
TAG inh: inhibitors of triacylglycerol accumulation, primary screen, cell-based, uHTS, fluorescence, H9c2. 230,000 tested, 0.66% active. H9c2 cells, Nile Red lipid (TAG) fluorescence; cells loaded with 200 µM oleic acid. AID 651582, 2012. inhibition, % at 12.5 µM;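 active = pattern-corrected inhibition of lipid staining of at least 50% with the nuclear-stain viability signal not falling by more than 50%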;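 note: 0% = DMSO wells and 100% = triacsin C control wells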
ABHD5-PLIN5 conf: ABHD5-PLIN5 interaction inhibitors, confirmation, biochemical, luminescence. shares compounds with ABHD5 PLIN5 PPI. inhibition, % at 4 µM. 2,200 tested, 67% active. AID 651612, 2012; in the data active = inhibition above about 23%;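 note: 0% = DMSO vehicle wells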
HNF4 counter: HNF4 dimerization inhibitors, counter-screen for ABHD5-PLIN5 interaction inhibitor project, biochemical, split-luciferase complementation, luminescence | shares compounds with ABHD5 PLIN5 PPI | inhibition, % at 4 µM | 2,200 tested, 77% active | AID 651674, 2012;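 active = mean inhibition across replicate wells exceeding the computed hit threshold, cut at about 13% in these data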;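 note: light from luciferase halves that rejoin when HNF4 fusion proteins dimerize; 0% = DMSO only wells and the 100% control is not given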
Target sequence (P41235 whole entry, looked up, the tested form may be a part): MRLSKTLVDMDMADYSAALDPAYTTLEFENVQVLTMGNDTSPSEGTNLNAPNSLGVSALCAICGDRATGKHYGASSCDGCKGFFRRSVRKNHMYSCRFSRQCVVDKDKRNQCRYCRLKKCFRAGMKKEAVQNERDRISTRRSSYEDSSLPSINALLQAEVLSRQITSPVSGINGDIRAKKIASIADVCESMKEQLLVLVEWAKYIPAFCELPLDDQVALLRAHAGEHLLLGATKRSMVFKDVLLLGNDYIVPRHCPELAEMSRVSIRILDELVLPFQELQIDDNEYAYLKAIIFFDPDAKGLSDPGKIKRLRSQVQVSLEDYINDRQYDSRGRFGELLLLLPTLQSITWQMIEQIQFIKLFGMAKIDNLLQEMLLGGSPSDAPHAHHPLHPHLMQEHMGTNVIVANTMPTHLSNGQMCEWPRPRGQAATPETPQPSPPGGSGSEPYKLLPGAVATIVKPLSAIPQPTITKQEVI
* marks the source's active call; other numbers are inactive results. A selection: hits, their analogues and other compounds. The true share with any hit is near 1.9%.

O=C(N/N=C/C(Br)=C/c1ccccc1)C(O)c1ccccc1 (stereo unspecified) was read as ABHD5 PLIN5 PPI 25*, FXN GAA850 act 6, Rad51 HR inh -3, HIF activator 3, TAG inh -2, ABHD5-PLIN5 conf 3 and HNF4 counter 34*.
`NS(=O)(=O)c1ccc(N2CCCCCC2)c([N+](=O)[O-])c1` gave ABHD5 PLIN5 PPI 74*, Hsp70 activator 0, FXN GAA850 act 1, Rad51 HR inh -7, HIF activator -1, ABHD5-PLIN5 conf 2 and HNF4 counter 13*.
Screening CCOc1ccccc1C1N=C(c2ccc(OC)cc2)CC(c2ccccc2O)N1 (stereo unspecified) returned ABHD5 PLIN5 PPI 25*, Hsp70 activator 0, FXN GAA850 act 1, Rad51 HR inh -6, HIF activator 5, TAG inh 0, ABHD5-PLIN5 conf 57* and HNF4 counter 48*.
For CCOC(=O)c1c[nH]c2ccc3ccccc3c2c1=O the results were ABHD5 PLIN5 PPI 1, FXN GAA850 act 0, HIF activator -2 and TAG inh 6.
For COC(=O)c1ccc2nc(-c3ccco3)c(Cc3cccc(F)c3)n2c1 the results were ABHD5 PLIN5 PPI 57*, ABHD5-PLIN5 conf 48* and HNF4 counter 83*.
`Cc1ccc(S(C)(=O)=O)cc1C(=O)OCC(=O)N(Cc1ccccc1)Cc1ccccc1` gave ABHD5 PLIN5 PPI 5, FXN GAA850 act -1 and TAG inh -11.
For O=C(NCc1ccco1)c1cccc2c1C(=O)c1ccc(N3CCCC3)cc1S2(=O)=O the results were ABHD5 PLIN5 PPI 26*, FXN GAA850 act -2, TAG inh -40, ABHD5-PLIN5 conf 33* and HNF4 counter 73*.
Screening CCOC(=O)c1c(C)n(C)c2ccc(OC(=O)c3ccc(N4C(=O)CCC4=O)cc3)cc12 returned ABHD5 PLIN5 PPI 8, Hsp70 activator 0, FXN GAA850 act 0, Rad51 HR inh 0 and HIF activator 0.
O=C(/C=C/c1cccc(Cl)c1)c1ccc([N+](=O)[O-])o1 was read as ABHD5 PLIN5 PPI 96*, FXN GAA850 act -13, HIF activator -2, TAG inh 95, ABHD5-PLIN5 conf 103* and HNF4 counter 110*.
Screening CCCC(C)(C)C(=O)N1CCC1(C)C(=O)Nc1ccc2c(c1)OCCO2 (stereo unspecified) returned ABHD5 PLIN5 PPI -2, FXN GAA850 act -1 and TAG inh 12.
CCCC(=O)N1CCCC(C(=O)c2ccc(OC)c(OC)c2)C1 (stereo unspecified) was read as ABHD5 PLIN5 PPI -1, FXN GAA850 act 3 and HIF activator -1.
COc1ccccc1-c1cc(SC)c(C#N)c(=O)o1 was read as ABHD5 PLIN5 PPI 67*, Hsp70 activator 0, FXN GAA850 act 7, Rad51 HR inh 2, HIF activator 0, TAG inh 4, ABHD5-PLIN5 conf 89* and HNF4 counter 93*.
Screening O=C(Nc1cccc(C(F)(F)F)c1)C1CCN(S(=O)(=O)c2ccc(N3CCCC3=O)cc2)CC1 returned ABHD5 PLIN5 PPI 3, FXN GAA850 act 2 and HIF activator -1.
Screening CC(/C=N/n1cnnc1)=C\c1ccccc1 returned ABHD5 PLIN5 PPI -6, Hsp70 activator 0, FXN GAA850 act 0, Rad51 HR inh 0, HIF activator -1 and TAG inh 13.
For COc1ccc(CC(=O)OC(C)C(=O)c2ccc(C)cc2)cc1 (stereo unspecified) the results were ABHD5 PLIN5 PPI 1, FXN GAA850 act 0, HIF activator 0 and TAG inh -20.
For O=C(Cn1nc(CNc2ccc(Cl)cc2)[n+]2c1CCCCC2)c1ccccc1 the results were ABHD5 PLIN5 PPI 25*, Hsp70 activator 0, FXN GAA850 act 0, Rad51 HR inh -11, HIF activator 1, ABHD5-PLIN5 conf 13 and HNF4 counter 4.
For COC(=O)NC(=S)Nc1ccc(Oc2ccc(Cl)cc2Cl)c(Cl)c1 the results were ABHD5 PLIN5 PPI -4, Hsp70 activator 0, FXN GAA850 act -1, Rad51 HR inh 4, HIF activator 0 and TAG inh 6.
Screening COc1ccc(-c2csc(NC(=O)c3c(OC)cccc3OC)n2)cc1 returned ABHD5 PLIN5 PPI -4, FXN GAA850 act 0 and HIF activator 1.
For O=C(CSCc1ccc(F)cc1)Nc1ccc(F)cc1 the results were ABHD5 PLIN5 PPI -2, Hsp70 activator 0, FXN GAA850 act 2, Rad51 HR inh 6 and HIF activator 0.
CC1=C(C(=O)N2CCCCCC2)CC(CC(=O)NCCc2ccccn2)C(=O)N1CCCN1CCCC1=O (stereo unspecified) was read as ABHD5 PLIN5 PPI 6.
For CCC[C@@H](CN1CCC[C@H]1CN1C(N)=NC[C@@H]1Cc1ccccc1)N1C[C@@H](Cc2ccccc2)N(CCc2ccc(Cl)c(Cl)c2)C1=N the results were ABHD5 PLIN5 PPI 29*, FXN GAA850 act 1, TAG inh -11, ABHD5-PLIN5 conf 11 and HNF4 counter -2.
For CCN(CC)C(=O)c1cccc(-c2csc(C(C)(O)c3cccc(F)c3)n2)c1 (stereo unspecified) the results were ABHD5 PLIN5 PPI -2, FXN GAA850 act -3 and TAG inh -8.
Screening COc1ccc(-c2nnc(Nc3nc4c(OC)cccc4s3)o2)cc1 returned ABHD5 PLIN5 PPI 4, Hsp70 activator 0, FXN GAA850 act 4, HIF activator 0 and TAG inh -7.
Screening COc1cccc(CN2c3ccc(Br)cc3C(=O)CS2(=O)=O)c1 returned ABHD5 PLIN5 PPI 4, FXN GAA850 act 0 and TAG inh -30.
For CN1C2C=CC(=O)C1C1C(=O)N(c3ccccc3)C(=O)C12 (stereo unspecified) the results were ABHD5 PLIN5 PPI 44*, ABHD5-PLIN5 conf 42* and HNF4 counter 44*.
